In ChEMBL document CHEMBL4024716, “Pronounced anti-proliferative activity and tumor cell selectivity of 5-alkyl-2-amino-3-methylcarboxylate thiophenes” (Eur J Med Chem, 2017):
One block for each compound: values may come before it.

Key:
[1] = Drug uptake in endoplasmic reticulum of human PC3 cells co-expressing RFP at 10 uM by confocal microscopic analysis; type: ADME
In short: (§1)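 Cells were transduced with BacMam baculovirus (50 particles/cell) for 16–24 h to express organelle-targeted RFP (Golgi, lysosomes, early/late endosomes, mitochondria, ER). After two phenol red-free DMEM rinses, 10 μM NBD-labelled compound was added, and red and green signals were imaged immediately by confocal microscopy.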

[2] = (§2) Drug uptake in nucleus of human PC3/TJ191 cells co-expressing RFP at 10 uM by confocal microscopic analysis; type: ADME
[3] = Drug uptake in lysosomes of human PC3 cells co-expressing RFP at 10 uM by confocal microscopic analysis; type: ADME, Lysosome; in short: as §1
[4] = Drug uptake in early endosome of human PC3 cells co-expressing RFP at 10 uM by confocal microscopic analysis; type: ADME; in short: as §1
[5] = Drug uptake in mitochondria of human PC3/TJ191 cells co-expressing RFP at 10 uM by confocal microscopic analysis; type: ADME
[6] = Drug uptake in nucleus of human PC3 cells at 10 uM measured immediately by confocal fluorescence microscopic method; type: ADME, cell-based
[7] = Drug uptake in golgi apparatus of human PC3 cells co-expressing RFP at 10 uM by confocal microscopic analysis; type: ADME; in short: as §1
[8] = Drug uptake in cytoplasm of human PC3 cells at 10 uM measured immediately by confocal fluorescence microscopic method; type: ADME
[9] = Drug uptake in late endosome of human PC3/TJ191 cells co-expressing RFP at 10 uM by confocal microscopic analysis; type: ADME
[10] = Drug uptake in late endosome of human PC3 cells co-expressing RFP at 10 uM by confocal microscopic analysis; type: ADME; in short: as §1
[11] = Drug uptake in early endosome of human PC3/TJ191 cells co-expressing RFP at 10 uM by confocal microscopic analysis; type: ADME
[12] = Drug uptake in mitochondria of human PC3 cells co-expressing RFP at 10 uM by confocal microscopic analysis; type: ADME; in short: as §1
[13] = Drug uptake in nucleus of human PC3 cells co-expressing RFP at 10 uM by confocal microscopic analysis; type: ADME, cell-based; in short: as §1
[14] = Drug uptake in lysosomes of human PC3/TJ191 cells co-expressing RFP at 10 uM by confocal microscopic analysis; type: ADME, Lysosome
[15] = Drug uptake in golgi apparatus of human PC3/TJ191 cells co-expressing RFP at 10 uM by confocal microscopic analysis; type: ADME
[16] = Drug uptake in nuclear membrane of human PC3/TJ191 cells co-expressing RFP at 10 uM by confocal microscopic analysis; type: ADME, cell membranes
[17] = Drug uptake in endoplasmic reticulum of human PC3/TJ191 cells co-expressing RFP at 10 uM by confocal microscopic analysis; type: ADME
[18] = Drug uptake in nuclear membrane of human PC3 cells co-expressing RFP at 10 uM by confocal microscopic analysis; type: ADME, cell membranes; in short: as §1
[19] = as §2; type: ADME; remark: listed apart in the source
[20] = Drug uptake in nucleus of human HeLa cells at 10 uM measured after incubation by confocal fluorescence microscopic method; type: ADME, cell-based
[21] = Drug uptake in cytoplasm of human HeLa cells at 10 uM measured immediately by confocal fluorescence microscopic method; type: ADME, cell-based
[22] = Drug uptake in nucleus of human CEM cells at 10 uM measured after incubation by confocal fluorescence microscopic method; type: ADME, cell-based
[23] = Drug uptake in nucleus of human HeLa cells at 10 uM measured immediately by confocal fluorescence microscopic method; type: ADME, cell-based
[24] = Drug uptake in nucleus of human CEM cells at 10 uM measured immediately by confocal fluorescence microscopic method; type: ADME, cell-based
[25] = Drug uptake in cytoplasm of human CEM cells at 10 uM measured immediately by confocal fluorescence microscopic method; type: ADME
[26] = Drug uptake in nucleus of human PC3 cells at 10 uM measured after incubation by confocal fluorescence microscopic method; type: ADME, cell-based
CAKI-1 = assay: Cytotoxicity against human Caki1 cells after 72 to 96 hrs by coulter counter method; type: functional, cell-based
PC-3 = assay: Cytotoxicity against human PC3 cells after 72 to 96 hrs by coulter counter method
Raji = assay: Cytotoxicity against human Raji cells after 72 to 96 hrs by coulter counter method; type: functional, cell-based
HeLa [27] = assay: Selectivity ratio of IC50 for human HeLa cells to IC50 for human PC3 cells; type: functional
Huh-7 = assay: Cytotoxicity against human HuH7 cells after 72 to 96 hrs by coulter counter method; type: functional, cell-based
MOLT-4 = assay: Cytotoxicity against human MOLT4 cells after 72 to 96 hrs by coulter counter method; type: functional, cell-based
[28] = Selectivity ratio of IC50 for human Raji cells to IC50 for human CEM cells; type: functional
HeLa [29] = assay: Cytotoxicity against human HeLa cells after 72 to 96 hrs by coulter counter method; type: functional, cell-based
CCRF-CEM = assay: Cytotoxicity against human CEM cells after 72 to 96 hrs by coulter counter method

Drug uptake [1]: Active
Drug uptake [2]: Active
Drug uptake [3]: Not Active
Drug uptake [4]: Not Active
Drug uptake [5]: Not Active
Drug uptake [6]: Not Active
Drug uptake [7]: Not Active
Drug uptake [8]: Active
Drug uptake [9]: Not Active
Drug uptake [10]: Not Active
Drug uptake [11]: Not Active
Drug uptake [12]: Active
Drug uptake [13]: Active
Drug uptake [14]: Not Active
Drug uptake [15]: Not Active
Drug uptake [16]: Active
Drug uptake [17]: Active
Drug uptake [18]: Active
Drug uptake [19]: Active
Compound: COC(=O)c1cc(CCCCCCCNc2ccc([N+](=O)[O-])c3nonc23)sc1N

Drug uptake [20]: Not Active
Drug uptake [21]: Active
Drug uptake [22]: Not Active
Drug uptake [6]: Not Active
Drug uptake [8]: Active
Drug uptake [23]: Not Active
Drug uptake [24]: Not Active
Drug uptake [25]: Active
Drug uptake [26]: Not Active
Compound: COC(=O)c1cc(CCCCCCCNS(=O)(=O)c2cccc3c(N(C)C)cccc23)sc1N

Compound: CCc1cc(C(=O)OC)c(N)s1
IC50 (CAKI-1): 92 µM
IC50 (PC-3): 27 µM
IC50 (Raji): > 250 µM
Ratio IC50 (HeLa [27]): 6.7
IC50 (Huh-7): 84 µM
IC50 (MOLT-4): 29 µM
Ratio IC50 [28]: >1.4

Compound: CCCc1cc(C(=O)OC)c(N)s1
IC50 (HeLa [29]): 61 µM
IC50 (CCRF-CEM): 6.9 µM
IC50 (CAKI-1): 5.4 µM
IC50 (PC-3): 3.4 µM
IC50 (Raji): 104 µM
Ratio IC50 (HeLa [27]): 18
IC50 (Huh-7): 2.5 µM
IC50 (MOLT-4): 2.1 µM
Ratio IC50 [28]: 16
